{"source": "ChEMBL document CHEMBL4229456", "about": "“Salicylic Acid Derivatives Inhibit Oxalate Production in Mouse Hepatocytes with Primary Hyperoxaluria Type 1” (J Med Chem, 2018)", "key": {"[1]": {"target": "T1, 2-Hydroxyacid oxidase 1 (Mus musculus) (UniProt Q9WU19)", "T1 sequence (whole entry)": "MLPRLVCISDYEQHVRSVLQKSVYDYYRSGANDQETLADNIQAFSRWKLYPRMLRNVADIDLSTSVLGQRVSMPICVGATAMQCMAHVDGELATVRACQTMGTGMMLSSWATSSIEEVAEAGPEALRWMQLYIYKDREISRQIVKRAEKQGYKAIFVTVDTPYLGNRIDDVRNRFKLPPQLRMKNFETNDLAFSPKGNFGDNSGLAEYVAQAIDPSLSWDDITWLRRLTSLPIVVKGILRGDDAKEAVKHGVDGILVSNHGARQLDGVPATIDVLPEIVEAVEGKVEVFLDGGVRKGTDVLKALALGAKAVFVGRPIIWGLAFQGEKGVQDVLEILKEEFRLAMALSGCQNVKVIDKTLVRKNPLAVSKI", "test": "Inhibition of glycolate oxidase in C57BL/6 Agxt1-/- mouse hepatocytes using glycolate as substrate assessed as relative oxalate level at 10 uM after 24 hrs", "type": "cell-based", "outline": "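Primary Agxt1-/- mouse hepatocytes in 6-well plates, serum-free Williams E with 5 mM glycolate, treated with 10 µM compound. Excreted oxalate measured 24 h later by oxalate oxidase–HRP colorimetric kit (595 nm) and expressed relative to untreated control. Mean ± SD, n = 3, one-way ANOVA.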"}, "[2]": {"target": "T2, 2-Hydroxyacid oxidase 1 (Mus musculus, UniProt Q9WU19)", "T2 sequence (Q9WU19 whole entry)": "T1 sequence (whole entry)", "test": "Inhibition of glycolate oxidase in C57BL/6 Agxt1-/- mouse hepatocytes using glycolate as substrate assessed as reduction in oxalate production after 24 hrs", "type": "cell-based", "outline": "(§1)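 Agxt1-/- hepatocytes from male C57BL/6 mice, 3.0x10^5 cells/well, in Williams E with 5% FBS and insulin/hydrocortisone. After 5 h, switched to serum-free medium and treated across a dose range with 5 mM glycolate. Medium harvested at 24, 48 and 72 h; oxalate measured by oxalate oxidase/HRP kit (MBTH/DMAB dye, 595 nm). EC50 from nonlinear regression of log concentration.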"}, "[3]": {"target": "T2, 2-Hydroxyacid oxidase 1", "test": "Inhibition of glycolate oxidase in C57BL/6 Agxt1-/- mouse hepatocytes using glycolate as substrate assessed as reduction in oxalate production after 48 hrs", "type": "cell-based", "outline": "as §1"}, "[4]": {"target": "T2, 2-Hydroxyacid oxidase 1", "test": "Inhibition of glycolate oxidase in C57BL/6 Agxt1-/- mouse hepatocytes using glycolate as substrate assessed as reduction in oxalate production after 72 hrs", "type": "cell-based", "outline": "as §1"}, "[5]": {"target": "T1, 2-Hydroxyacid oxidase 1 (Mus musculus)", "test": "Inhibition of glycolate oxidase in C57BL/6 Agxt1-/- mouse hepatocytes using glycolate as substrate assessed as reduction in oxalate production at 2.5 uM after 24 hrs post treatment relative to control", "type": "cell-based", "outline": "(§2)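 Agxt1-/- primary hepatocytes (3.0x10^5 cells/well), serum-free Williams E with 5 mM glycolate, treated at the stated concentrations. Medium oxalate quantified at the stated time by oxalate oxidase kit (H2O2/HRP, MBTH and DMAB, 595 nm) and expressed relative to control.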"}, "[6]": {"target": "T1, 2-Hydroxyacid oxidase 1 (Mus musculus)", "test": "Inhibition of glycolate oxidase in C57BL/6 Agxt1-/- mouse hepatocytes using glycolate as substrate assessed as reduction in oxalate production at 5 uM after 72 hrs post treatment", "type": "cell-based", "outline": "as §2"}, "[7]": {"tested_on": "Hepatocyte", "test": "Cytotoxicity against C57BL/6 Agxt1-/- mouse hepatocytes at 80 uM after 24 to 48 hrs by Celltiter reagent based assay", "type": "cell-based", "outline": "(§3)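 Agxt1-/- hepatocytes (male C57BL/6, collagenase perfusion) seeded at 1.0x10^4 cells/well in 96-well plates and given the same compound concentrations as the 6-well oxalate cultures. At each time point, CellTiter 96 AQueous One reagent was added and incubated 2 h at 37°C, 5% CO2, with absorbance read at 493 nm.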"}, "[8]": {"target": "T1, 2-Hydroxyacid oxidase 1 (Mus musculus)", "test": "Potency index, ratio of EC50 for CCPST to EC50 for test compound for inhibition of glycolate oxidase in C57BL/6 Agxt1-/- mouse hepatocytes using glycolate as substrate assessed as reduction in oxalate production after 24 to 72 hrs", "type": "cell-based"}, "[9]": {"tested_on": "Armoracia rusticana", "test": "Inhibition of horseradish peroxidase at 20 uM after 1 min by sulfonated-DCIP dye based assay", "outline": "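HRP counter-screen without mGO or glycolate: H2O2 (10 µL of 1:10 000) with HRP, sulfonated DCIP and 4-aminoantipyrine under mGO assay conditions, compound added from 1 mM DMSO stock. Absorbance read at 515 nm after 1 min, compared with an H2O2 standard curve. Run in duplicate.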"}, "[10]": {"test": "Half life in mouse liver microsomes at 2 uM in presence of NADPH by LC-HRMS method", "type": "ADME, microsome"}, "[11]": {"test": "Drug metabolism in mouse liver microsomes assessed as metabolite formation at 2 uM in presence of NADPH after 60 mins by LC-HRMS method", "type": "ADME, microsome", "conditions": "1 h"}, "[12]": {"test": "Activity against horseradish peroxidase by oxalate detection based assay"}, "[13]": {"target": "T1, 2-Hydroxyacid oxidase 1 (Mus musculus)", "test": "Inhibition of mouse recombinant glycolate oxidase expressed in Escherichia coli at 25 uM using glycolate as substrate after 1 min by sulfonated DCIP dye-based assay relative to control"}, "[14]": {"target": "T2, 2-Hydroxyacid oxidase 1", "test": "Inhibition of mouse recombinant glycolate oxidase expressed in Escherichia coli using glycolate as substrate by sulfonated DCIP dye-based assay", "outline": "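Purified recombinant mGO (10 µL at 0.1 µg/µL) with saturating glycolate (22.2 mM) in 50 mM potassium phosphate pH 7. Compound at 0.2 µM–0.2 mM; H2O2 detected by HRP-coupled sulfonated DCIP/4-aminoantipyrine dye at 515 nm. IC50 from nonlinear dose-response fitting.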"}, "[15]": {"target": "T2, 2-Hydroxyacid oxidase 1", "test": "Inhibition of mouse recombinant glycolate oxidase expressed in Escherichia coli using glycolate as substrate by Dixon plot and Cornish-Bowden plot analysis", "outline": "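Recombinant mGO held at constant enzyme concentration and tested with increasing inhibitor at several glycolate concentrations in the HRP/DCIP 515 nm assay. Inhibition type read from Cornish-Bowden and Dixon plots; Ki taken as the intersection of the lines.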"}, "[16]": {"target": "T1, 2-Hydroxyacid oxidase 1 (Mus musculus)", "test": "Inhibition of glycolate oxidase in C57BL/6 Agxt1-/- mouse hepatocytes using glycolate as substrate assessed as reduction in oxalate production at 12.5 uM after 24 hrs post treatment relative to control", "type": "cell-based", "outline": "as §2"}, "[17]": {"target": "T1, 2-Hydroxyacid oxidase 1 (Mus musculus)", "test": "Inhibition of glycolate oxidase in C57BL/6 Agxt1-/- mouse hepatocytes using glycolate as substrate assessed as reduction in oxalate production at 6.25 uM after 24 hrs post treatment relative to control", "type": "cell-based", "outline": "as §2"}, "[18]": {"target": "T1, 2-Hydroxyacid oxidase 1 (Mus musculus)", "test": "Inhibition of glycolate oxidase in C57BL/6 Agxt1-/- mouse hepatocytes using glycolate as substrate assessed as reduction in oxalate production at 12.5 uM after 48 hrs post treatment relative to control", "type": "cell-based", "outline": "as §2"}, "[19]": {"tested_on": "Hepatocyte", "test": "Cytotoxicity against C57BL/6 Agxt1-/- mouse hepatocytes after 24 to 48 hrs by Celltiter reagent based assay", "type": "cell-based", "outline": "as §3"}, "[20]": {"target": "T1, 2-Hydroxyacid oxidase 1 (Mus musculus)", "test": "Potency index, ratio of EC50 for CCPST to EC50 for test compound for inhibition of glycolate oxidase in C57BL/6 Agxt1-/- mouse hepatocytes using glycolate as substrate assessed as reduction in oxalate production after 24 hrs", "type": "cell-based"}}, "note": "Active and inactive are the calls of the source. The calls are words filed in the database; no cut-off is given here."}
{"compound": "O=C(O)c1cc(-c2ccco2)ccc1O", "values": [{"measurement": "fold change (FC)", "setting": "[1]", "result": 0}, {"measurement": "EC50", "setting": "[2]", "result": 3.59, "unit": "µM"}, {"measurement": "EC50", "setting": "[3]", "result": 7.88, "unit": "µM"}, {"measurement": "EC50", "setting": "[4]", "result": 9.2, "unit": "µM"}, {"measurement": "inhibition", "setting": "[5]", "result": 26.5, "unit": "%"}, {"measurement": "inhibition", "setting": "[6]", "result": "Active"}, {"measurement": "Activity", "setting": "[7]", "result": "Toxic"}, {"measurement": "Ratio EC50", "setting": "[8]", "result": 7}, {"measurement": "inhibition", "setting": "[9]", "result": 12.6, "unit": "%"}, {"measurement": "half-life at 2 µM", "setting": "[10]", "result": 61.9, "unit": "min"}, {"measurement": "Drug metabolism", "setting": "[11]", "result": "Metabolite_Notdetected"}, {"measurement": "EC50", "setting": "[12]", "result": 18, "unit": "µM"}]}
{"compound": "O=Cc1ccc(-c2ccc(O)c(C(=O)O)c2)o1", "values": [{"measurement": "inhibition", "setting": "[13]", "result": 42.7, "unit": "%"}, {"measurement": "IC50", "setting": "[14]", "result": 38.2, "unit": "µM"}, {"measurement": "fold change (FC)", "setting": "[1]", "result": 0}, {"measurement": "Ki", "setting": "[15]", "result": 47.2, "unit": "µM"}, {"measurement": "inhibition", "setting": "[16]", "result": 106, "unit": "%"}, {"measurement": "inhibition", "setting": "[17]", "result": 67.3, "unit": "%"}, {"measurement": "inhibition", "setting": "[18]", "result": 62.3, "unit": "%"}, {"measurement": "Activity", "setting": "[19]", "result": "Non-Toxic"}, {"measurement": "EC50", "setting": "[2]", "result": 3.45, "unit": "µM"}, {"measurement": "EC50", "setting": "[3]", "result": 8.36, "unit": "µM"}, {"measurement": "EC50", "setting": "[4]", "result": 11.2, "unit": "µM"}, {"measurement": "Ratio EC50", "setting": "[8]", "result": 7}, {"measurement": "Ratio EC50", "setting": "[20]", "result": 5}, {"measurement": "half-life at 2 µM", "setting": "[10]", "result": 13.3, "unit": "min"}]}
